The nature of series [1]: folding enthalpy; higher = less favourable; fluorescence melt of hairpins on a sequencing array, two-state fit. The note with it: sodium 0.088 M. The method, boiled down: (§1)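 Cy3 signals were normalised both to pre-quench Cy3 and to control constructs. They came from library hairpins carrying annealed Cy3 and quencher oligos on a sequenced MiSeq flow cell, imaged in 50 mM Na-HEPES pH 8.0, 25 mM NaCl, in 2.5 °C steps up to 60 °C. Bootstrapped two-state fits gave melting temperature and folding enthalpy, and four replicates were combined by inverse variance. Fitted temperatures were then raised by 9.35 °C to match UV melts.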

A short description of series [2]: melting temperature; fluorescence melt of hairpins on a sequencing array, two-state fit, raised by 9.35 °C to match UV melts. To be noted: sodium 0.088 M. The method, boiled down:
as §1

Drawing on the array DNA melting data of Ke et al. (doi:10.1101/2024.01.08.574731), this text covers folding enthalpy and Tm for 37 sequences.

GATTCGGGAAACTGGATC (((.(.(....).).))): in series [1], the folding enthalpy is -24.2 kcal/mol. The Tm in series [2] was found to be 30.8 °C.

Take CGTCCGGAAACGGGACG ((((((....))).))): the folding enthalpy in series [1] is -30.4 kcal/mol. Moreover, the Tm in series [2] was found to be 55.8 °C.

As to GCGTCCAGACGC ((((....)))), in series [1], the folding enthalpy was -28.7 kcal/mol. Also, the Tm in series [2] is 56.6 °C.

As to GCGACAGGAAACTGCCAC (.(.(((....))).).), in series [1], the folding enthalpy is -9.04 kcal/mol. The Tm in series [2] came to 20.6 °C.

In the case of GTATCCGGAAACGAATAC ((((.((....)).)))), the folding enthalpy in series [1] is -26.5 kcal/mol. The Tm in series [2] worked out at 33.5 °C.

In the case of GATCCCAGACGGGATC ((((((....)))))), the folding enthalpy in series [1] was -37.1 kcal/mol. In addition, the Tm in series [2] stood at 58.6 °C.

Take GTTGACGAAAGTCGCAAC ((((((....)))..))): the folding enthalpy in series [1] is -13.3 kcal/mol. Moreover, the Tm in series [2] stood at 31 °C.

As to GCGGGGCGAAAGCGCTGC ((.(.((....)).).)), the folding enthalpy in series [1] is -35.9 kcal/mol. The Tm in series [2] is 66.4 °C.

As for GTGTGTCGAAAGACTCAC (((.(((....))).))), the folding enthalpy in series [1] is -40.9 kcal/mol. The Tm in series [2] is 53.2 °C.

For the sequence GTGGAGGGAAACCTCCAC (((((((....))))))), in series [1], the folding enthalpy is -40.9 kcal/mol. Besides, in series [2], the Tm worked out at 66.5 °C.

For GATCTCTCGTGAGATC ((((((....)))))), the folding enthalpy in series [1] is -40 kcal/mol. Further, the Tm in series [2] came out at 52.5 °C.

Take GATCGTTCGTACGATC ((((((....)))))): the folding enthalpy in series [1] is -44.1 kcal/mol. Besides, in series [2], the Tm was 55.5 °C.

Regarding GGGTTTCGAAAGAATCCC (((.(((....))).))), the folding enthalpy in series [1] was -36.6 kcal/mol. Further, in series [2], the Tm turned out to be 50.1 °C.

On to GACTTCGGAAACGAGGTC (((.(((....))).))), for which, in series [1], the folding enthalpy was -35.9 kcal/mol. Besides, in series [2], the Tm was 49.9 °C.

With GTATAGCGAAAGCTCTAC (((.(((....))).))), in series [1], the folding enthalpy is -17.3 kcal/mol. The Tm in series [2] is 39.7 °C.

As for GGCCTCGAAAGAGCGGCC ((((((....)))..))), the folding enthalpy in series [1] is -29.1 kcal/mol. The Tm in series [2] was determined as 51.8 °C.

On to GAAAGCGAAAGCTTTC ((((((....)))))), for which the folding enthalpy in series [1] is -34.9 kcal/mol. Besides, the Tm in series [2] amounted to 64.7 °C.

For the sequence GATATGCGAAAGCAGATC (((.(((....))).))), the folding enthalpy in series [1] was -30.3 kcal/mol. The Tm in series [2] is 53.3 °C.

With GACCTAGGAAACTGGGTC ((((.((....)).)))), the folding enthalpy in series [1] is -35 kcal/mol. The Tm in series [2] is 49.6 °C.

Take GCGGTTCGAAAGAACGC (((.(((....)))))): the folding enthalpy in series [1] was -26.8 kcal/mol. Further, the Tm in series [2] was found to be 61.2 °C.

For the sequence GCCTATCGAAAGATCGGC (((.(((....))).))), in series [1], the folding enthalpy is -41.7 kcal/mol. Moreover, the Tm in series [2] is 49 °C.

Take GTCGACGGAAACGTCGGC (.(((((....))))).): the folding enthalpy in series [1] was -22.3 kcal/mol. Besides, the Tm in series [2] turned out to be 64.8 °C.

Regarding GCGCGGCGAAAGCGGGGC ((.(.((....)).).)), the folding enthalpy in series [1] is -27.7 kcal/mol. The Tm in series [2] came out at 64.4 °C.

In the case of GATCCTATAAAGGATC ((((((....)))))), in series [1], the folding enthalpy is -38.6 kcal/mol. Also, the Tm in series [2] turned out to be 51.8 °C.

With GCGTAGCGAAAGCCAAGC ((.(.((....)).).)), the folding enthalpy in series [1] was -8.12 kcal/mol. In addition, the Tm in series [2] amounted to 39.9 °C.

For the sequence GGGACCGAAAGGTAGCCC ((((((....)))..))), in series [1], the folding enthalpy was -16 kcal/mol. In addition, the Tm in series [2] worked out at 43.2 °C.

With GATCCTGAGAAGGATC ((((((....)))))), the folding enthalpy in series [1] was -40.2 kcal/mol. Also, in series [2], the Tm is 57.6 °C.

Turning to GCTGACCGAAAGGTGAGC (((.(((....))).))), the folding enthalpy in series [1] was -38.4 kcal/mol. In series [2], the Tm worked out at 55.4 °C.

As for GATCTGGAATCAGATC ((((((....)))))), the folding enthalpy in series [1] was -40.5 kcal/mol. Also, in series [2], the Tm was 54.3 °C.

Turning to GTGCATGGAAACGTGTAC ((.((.(....).)).)), the folding enthalpy in series [1] is -17.6 kcal/mol. For the same sequence, the Tm in series [2] was 38.6 °C.

Consider GAACGCGAAAGCGATTTC ((((((....)))..))), for which the folding enthalpy in series [1] is -9.14 kcal/mol. The Tm in series [2] was 32.3 °C.

Consider GTGCACACGAAAGTGCAC (((..(((....)))))), for which, in series [1], the folding enthalpy is -30.8 kcal/mol. Further, in series [2], the Tm is 60 °C.

Take GTGTACGAAAGTAGTCAC ((((((....)))..))): the folding enthalpy in series [1] was -12.2 kcal/mol. In addition, in series [2], the Tm amounted to 30.9 °C.

As for GTACCCGAAAGGGTATAC ((((((....)))..))), in series [1], the folding enthalpy was -10.4 kcal/mol. Moreover, the Tm in series [2] turned out to be 49.4 °C.

GTCGACGAAAGTCGGAC ((((((....))).))): in series [1], the folding enthalpy is -14.3 kcal/mol. Besides, the Tm in series [2] was determined as 58.1 °C.

For GCGACCGAAAGGTCCCGC ((((((....)))..))), the folding enthalpy in series [1] is -13.3 kcal/mol. For the same sequence, the Tm in series [2] came out at 42.1 °C.

Turning to GACTCCCGAAAGGGCGTC (((.(((....))).))), the folding enthalpy in series [1] was -27.3 kcal/mol. Also, the Tm in series [2] was found to be 53.5 °C.
